# According to ChEMBL document CHEMBL4229525, “Anti-angiogenic and anticancer effects of baicalein derivatives based on transgenic zebrafish model” (Bioorg Med Chem, 2018):
# The source made the active and inactive calls. No cut-off for these calls is given here.
# How the values were obtained:
# HUVEC [1] = experiment: Antiangiogenic activity in HUVEC assessed as inhibition of capillary-like tube formation at 25 uM after 12 hrs by matrigel-based microscopic analysis; assay type: functional; conditions: Homo sapiens
# Method in brief: (§1)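 Growth-factor-reduced Matrigel solidified 120 min at 37 °C; 2×10⁴ HUVECs/well in EGM-2 with compound or 2 μM SU5416, 12 h. Networks imaged at 100× and tube length quantified in four random fields; mean ± SEM, n=3.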
# A549 [2] = experiment: Induction of apoptosis in human A549 cells assessed as live cells at 4 uM after 48 hrs by Annexin-V-FITC/propidium iodide staining based flow cytometry (reference value: 75.2%); assay type: functional
# Method in brief: (§2)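 A549 cells, 2×10⁵/well, were cultured for 24 h at 37 °C, 5% CO₂, then treated 48 h with 1, 4 or 8 μM compound. Staining used annexin V-FITC and PI, 30 min at 25 °C, followed by flow cytometry; Q3 was counted as early apoptotic and Q2 as late apoptotic.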
# HUVEC [3] = experiment: Antiangiogenic activity in HUVEC assessed as inhibition of capillary-like tube formation at 50 uM after 12 hrs by matrigel-based microscopic analysis; assay type: functional; conditions: Homo sapiens; method in brief: as §1
# A549 [4] = experiment: Induction of apoptosis in human A549 cells assessed as late apoptotic cells at 8 uM after 48 hrs by Annexin-V-FITC/propidium iodide staining based flow cytometry (reference value: 4.05%); assay type: functional; method in brief: as §2
# [5] = Antiangiogenic index, ratio of LC100 for 24 to 72 hrs post fertilized zebra fish embryo harboring fli1:EGFP to MEC for antiangiogenic activity in 24 to 72 hrs post fertilized zebra fish embryo harboring fli1:EGFP; assay type: toxicity, organism-based, Danio rerio; conditions: fli1:EGFP transgenic, zebrafish, in vivo
# Method in brief: (§3)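 Dechorionated Tg(fli1:EGFP) embryos at 24 hpf, 20 per group, were kept in 1 mL embryo water with compound at 28.5 °C for a further 48 h. Compound was tested at 1, 5, 10, 25, 50, 75, 100, 150 and 200 μM. At 72 hpf, embryos anaesthetised with 0.016% tricaine had their ISVs imaged by fluorescence microscopy, with SU5416 as positive control. Definitions used: LOEC is anti-angiogenic effect in most larvae; LOTC is lowest toxic concentration; LC100 is total embryo lethality. TI = LOTC/LOEC; AI = LC100/LOEC.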
# A549 [6] = experiment: Antiproliferative activity against human A549 cells after 48 hrs by MTT assay; assay type: functional, cell-based; conditions: A549, 48 h
# Method in brief: (§4)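 A549 or L929 fibroblasts seeded at 4×10⁴ cells/mL in DMEM with 10% FBS, 5% horse serum and penicillin/streptomycin, 37 °C, 5% CO₂. After 24 h, compound added for 48 h. MTT read at 570 nm; viability = OD treated/OD untreated ×100%; mean ± SD.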
# Danio rerio [7] = organism: Danio rerio; experiment: Antiangiogenic activity in 48 hrs post fertilized zebra fish embryo harboring fli1:EGFP assessed as inhibition of dorsal long axis blood vessel formation at 50 uM by fluorescence microscopic analysis; assay type: functional
# Method in brief: (§5)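 Tg(fli1:EGFP) zebrafish: 20 dechorionated 24 hpf embryos per group in 1 mL embryo water with compound (1, 5, 10, 25, 50, 75, 100, 150, 200 μM), 28.5 °C for 48 h. Embryos anaesthetised in 0.016% tricaine; ISVs imaged by fluorescence microscopy at 72 hpf and scored for vessel defects and overall morphology. SU5416 positive control.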
# HUVEC [8] = experiment: Antiangiogenic activity in HUVEC assessed as inhibition of capillary-like tube formation at 100 uM after 12 hrs by matrigel-based microscopic analysis; assay type: functional; conditions: Homo sapiens; method in brief: as §1
# Danio rerio [9] = organism: Danio rerio; experiment: Antiangiogenic activity in 48 hrs post fertilized zebra fish embryo harboring fli1:EGFP assessed as inhibition of intersegmental vessel formation by fluorescence microscopic analysis; assay type: functional, organism-based; method in brief: as §5
# Danio rerio [10] = organism: Danio rerio; experiment: Antiangiogenic activity in 48 hrs post fertilized zebra fish embryo harboring fli1:EGFP assessed as inhibition of intersegmental vessel formation at 50 uM by fluorescence microscopic analysis; assay type: functional; method in brief: as §5
# HUVEC [11] = experiment: Antiangiogenic activity in HUVEC assessed as inhibition of capillary-like tube formation after 12 hrs by matrigel-based microscopic analysis; assay type: functional, cell-based; conditions: Homo sapiens; method in brief: as §1
# A549 [12] = experiment: Induction of apoptosis in human A549 cells assessed as live cells at 1 uM after 48 hrs by Annexin-V-FITC/propidium iodide staining based flow cytometry (reference value: 75.2%); assay type: functional; method in brief: as §2
# Danio rerio [13] = organism: Danio rerio; experiment: Toxicity in 24 to 72 hrs post fertilized zebra fish embryo harboring fli1:EGFP; assay type: organism-based; conditions: zebrafish, in vivo; method in brief: as §3
# A549 [14] = experiment: Induction of apoptosis in human A549 cells assessed as caspase-3 activation at 1 to 8 uM by Ac-DEVD-pNA substrate based assay; assay type: functional, cell-based
# Method in brief: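 A549 lysates were spun at 15,000 rpm for 15 min at 4 °C. Then 110 µg protein was mixed with reaction buffer and Ac-DEVD-pNA substrate (2 mM stock) and incubated 3 h at 37 °C. Caspase-3 activity was measured as released pNA at 405 nm.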
# [15] = Toxicity index, ratio of MTC for 24 to 72 hrs post fertilized zebra fish embryo harboring fli1:EGFP to MEC for antiangiogenic activity in 24 to 72 hrs post fertilized zebra fish embryo harboring fli1:EGFP; assay type: organism-based, Danio rerio; conditions: fli1:EGFP transgenic, zebrafish, in vivo; method in brief: as §3
# Danio rerio [16] = organism: Danio rerio; experiment: Antiangiogenic activity in 48 hrs post fertilized zebra fish embryo harboring fli1:EGFP assessed as changes in blood vessel formation at late stage embryos by fluorescence microscopic analysis; assay type: functional, organism-based; method in brief: as §5
# A549 [17] = experiment: Induction of apoptosis in human A549 cells assessed as necrotic cells at 8 uM after 48 hrs by Annexin-V-FITC/propidium iodide staining based flow cytometry (reference value: 5.45%); assay type: functional; method in brief: as §2
# A549 [18] = experiment: Induction of apoptosis in human A549 cells assessed as live cells at 8 uM after 48 hrs by Annexin-V-FITC/propidium iodide staining based flow cytometry (reference value: 75.2%); assay type: functional; method in brief: as §2
# A549 [19] = experiment: Induction of apoptosis in human A549 cells assessed as necrotic cells at 1 uM after 48 hrs by Annexin-V-FITC/propidium iodide staining based flow cytometry (reference value: 5.45%); assay type: functional; method in brief: as §2
# Danio rerio [20] = organism: Danio rerio; experiment: Toxicity in 48 hrs post fertilized zebra fish embryo harboring fli1:EGFP assessed as morphological changes at 5 to 50 uM; assay type: organism-based; conditions: zebrafish, in vivo; method in brief: as §5
# A549 [21] = experiment: Induction of apoptosis in human A549 cells assessed as late apoptotic cells at 1 uM after 48 hrs by Annexin-V-FITC/propidium iodide staining based flow cytometry (reference value: 4.05%); assay type: functional; method in brief: as §2
# A549 [22] = experiment: Induction of apoptosis in human A549 cells assessed as early apoptotic cells at 8 uM after 48 hrs by Annexin-V-FITC/propidium iodide staining based flow cytometry (reference value: 15.2%); assay type: functional; method in brief: as §2
# A549 [23] = experiment: Induction of apoptosis in human A549 cells assessed as early apoptotic cells at 1 uM after 48 hrs by Annexin-V-FITC/propidium iodide staining based flow cytometry (reference value: 15.2%); assay type: functional; method in brief: as §2
# Danio rerio [24] = organism: Danio rerio; experiment: Antiangiogenic activity in 24 to 72 hrs post fertilized zebra fish embryo harboring fli1:EGFP after 48 hrs by fluorescence microscopic analysis; assay type: functional; method in brief: as §5
# L929 = experiment: Cytotoxicity against mouse L929 cells after 48 hrs by MTT assay; assay type: functional, cell-based; conditions: L929, 48 h; method in brief: as §4
# A549 [25] = experiment: Induction of apoptosis in human A549 cells assessed as necrotic cells at 4 uM after 48 hrs by Annexin-V-FITC/propidium iodide staining based flow cytometry (reference value: 5.45%); assay type: functional; method in brief: as §2
# HUVEC [26] = experiment: Antimigratory activity in HUVEC at 25 uM after 8 hrs by crystal violet staining based Boyden chamber assay relative to control; assay type: functional, Homo sapiens
# Method in brief: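 Boyden chamber with 8 μm pores, 8000 HUVECs/well, compound or vehicle in the top chamber, 8 h migration. Non-migrated cells removed by swab; migrated cells fixed in 100% methanol, stained with 0.05% crystal violet and counted manually in four random fields per well. Three replicate wells; % inhibition relative to control set at 100%; mean ± SEM, n=3.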
# HUVEC [27] = experiment: Cytotoxicity against HUVEC assessed as inhibition of cell proliferation after 48 hrs by CCK8 assay; assay type: cell-based, Homo sapiens
# Method in brief: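 HUVECs were seeded at 3000/well in EGM-2 and allowed 12 h to attach, then exposed 48 h to compound (5–50 μM) or 0.1% DMSO vehicle. Growth was read by CCK-8 absorbance at 450 nm, in triplicate, and IC50 was calculated from the concentration–response data.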
# A549 [28] = experiment: Induction of apoptosis in human A549 cells assessed as late apoptotic cells at 4 uM after 48 hrs by Annexin-V-FITC/propidium iodide staining based flow cytometry (reference value: 4.05%); assay type: functional; method in brief: as §2
# A549 [29] = experiment: Induction of apoptosis in human A549 cells assessed as early apoptotic cells at 4 uM after 48 hrs by Annexin-V-FITC/propidium iodide staining based flow cytometry (reference value: 15.2%); assay type: functional; method in brief: as §2
smiles,measurement,setting,value
O=C(COc1c(OCc2ccccc2)cc2oc(-c3ccccc3)cc(=O)c2c1O)N1CCNCC1,inhibition at 25 µM,HUVEC [1],24.9%
same,Activity,A549 [2],22.4%
same,inhibition at 50 µM,HUVEC [3],54.2%
same,Activity,A549 [4],62.1%
same,selectivity ratio,[5],20
same,IC50,A549 [6],4.73 µM
same,inhibition (INH),Danio rerio [7],100%
same,inhibition at 100 µM,HUVEC [8],72.6%
same,inhibition,Danio rerio [9],Dose-dependent effect
same,inhibition (INH),Danio rerio [10],100%
same,inhibition,HUVEC [11],Dose-dependent effect
same,Activity,A549 [12],36.2%
same,LC100,Danio rerio [13],100 µM
same,MTC,Danio rerio [13],25 µM
same,Activity,A549 [14],Active
same,selectivity ratio,[15],5
same,Activity,Danio rerio [16],inactive
same,Activity,A549 [17],2.15%
same,Activity,A549 [18],10.2%
same,Activity,A549 [19],7.92%
same,Activity,Danio rerio [20],Non-Toxic
same,Activity,A549 [21],23%
same,Activity,A549 [22],22.5%
same,Activity,A549 [23],32.9%
same,MEC,Danio rerio [24],5 µM
same,IC50,L929,19.1 µM
same,Activity,A549 [25],5.4%
same,Activity,HUVEC [26],<=50%
same,IC50,"HUVEC [27]; Homo sapiens, HUVEC",57.1 µM
same,inhibition (INH),"HUVEC [27]; human, huvec",Dose-dependent effect
same,Activity,A549 [28],36%
same,Activity,A549 [29],36.3%
